We go through three compounds from PubChem BioAssay AID588682 (Southern Research Specialized Biocontainment Screening …, 2011).

In this test the test system is M17 leucyl aminopeptidase (Plasmodium falciparum 3D7). The experiment in a line: PfM17LAP leucine aminopeptidase inhibitors, dose response, counter-screen for PfM1AAP inhibitor project, biochemical, QFRET (AID 588682). The conditions noted are these: recombinant PfM17LAP, H-Leu-NHMec fluorogenic cleavage; series mostly up to 100 µM. A digest of the protocol: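 Material: recombinant Plasmodium falciparum M17 leucine aminopeptidase (rPFM17LAP). Amount: 5 µg/mL rPFM17LAP enzyme. Medium: Tris pH 7.5 plus 2 mM CoCl2. Doses: compound dose series from 100 to 0.2 µM. Incubation: 90 min, room temperature. Signal: fluorescence 370/460 nm. Evaluation: % enzyme inhibition. Control set: background wells lacking enzyme. Repeats: triplicate.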
(In general: The purpose of a counterscreen is to sort out artefacts and off-target activity.)

The source made the active and inactive calls.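 How the source made its calls: active means inhibition of 30% or more at any tested concentration; inactive means the rest.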

As to `COc1cccc(-c2ccc(S(=O)(=O)N3CCC(C(=O)NCc4ccc5c(c4)OCO5)CC3)s2)c1`, the outcome was inactive. Next, `CC[C@H](C)[C@H](NC(=O)c1ccc([N+](=O)[O-])cc1)C(=O)NCc1ccc(F)cc1`: “inactive”.

As to `CN(C)c1ccc(CNC(=O)C2CCN(S(=O)(=O)c3ccc(Br)s3)CC2)cc1`, the result was inactive.
